Calls of active or inactive are those of the source. The rule behind the calls is not given here.
Experiments:
[1] = biological target: T1, Proteinase-activated receptor 1 (Homo sapiens, UniProt P25116); assay: (§1) Displacement of [3H]haTRAP from PAR1 in human platelet membrane; type: cell membranes
T1 sequence (P25116 whole entry): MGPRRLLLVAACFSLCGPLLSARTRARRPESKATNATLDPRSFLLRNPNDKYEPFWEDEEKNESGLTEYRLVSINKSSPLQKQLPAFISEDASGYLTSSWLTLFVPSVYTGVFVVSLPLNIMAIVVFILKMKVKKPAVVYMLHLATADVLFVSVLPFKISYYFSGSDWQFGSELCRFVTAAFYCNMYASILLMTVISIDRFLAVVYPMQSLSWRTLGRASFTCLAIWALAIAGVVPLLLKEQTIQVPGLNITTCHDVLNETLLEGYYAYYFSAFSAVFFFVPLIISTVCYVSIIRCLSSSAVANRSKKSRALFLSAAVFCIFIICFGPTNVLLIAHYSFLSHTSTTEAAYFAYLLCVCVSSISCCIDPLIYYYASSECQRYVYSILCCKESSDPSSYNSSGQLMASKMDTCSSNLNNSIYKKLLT
Method in brief: (§2)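 Membranes from human platelets as the PAR-1 source, with tritiated high-affinity thrombin receptor activating peptide ([3H]haTRAP) as radioligand; IC50 reported ± SEM, n = 2.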

[2] = AUC (0 to 6 hrs) in rat at 10 mg/kg, po; type: ADME, organism-based; design: time < 6 hr, dose 10 mg/kg, route oral; conditions: plasma
Method in brief: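 Rats given a single 10 mg/kg oral dose in 0.4% methylcellulose; plasma levels followed for 6 h and exposure reported as AUC from 0 to 6 h in ng·hr/mL.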

Cynomolgus monkey [3] = assay: Ex vivo inhibition of haTRAP-induced platelet aggregation in cynomolgus monkey at 3 mg/kg, po 24 hrs; type: functional; conditions: Macaca fascicularis
Method in brief: (§3)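 Conscious, chaired cynomolgus monkeys dosed orally at 3 mg/kg in 20% PEG-HPBCD; blood drawn at 1 h intervals to 6 h, then at 24 h; haTRAP added ex vivo as agonist; aggregation read in a whole blood aggregometer, reported as percent reduction.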

Cynomolgus monkey [4] = assay: Ex vivo inhibition of haTRAP-induced platelet aggregation in cynomolgus monkey at 3 mg/kg, po after 6 hrs; type: functional; conditions: Macaca fascicularis; method in brief: as §3
[5] = biological target: T2, Proteinase-activated receptor 1 (Homo sapiens) (UniProt P25116); assay: as §1; type: cell membranes; method in brief: as §2
T2 sequence (whole entry): T1 sequence (P25116 whole entry)

Cynomolgus monkey [6] = assay: Inhibition of haTRAP-induced platelet aggregation in cynomolgus monkey at 1 mg/kg, po after 24 hrs; type: functional; conditions: Macaca fascicularis
Method in brief: (§4)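 Cynomolgus monkeys dosed orally at 1 mg/kg and kept conscious in chairs; blood sampled hourly up to 6 h and again at 24 h; haTRAP added to the samples to trigger aggregation, measured by whole blood aggregometry.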

Cynomolgus monkey [7] = assay: Inhibition of haTRAP-induced platelet aggregation in cynomolgus monkey at 1 mg/kg, po up to 6 hrs; type: functional, organism-based; design: dose 1 mg/kg; conditions: Macaca fascicularis; method in brief: as §4
[8] = Bioavailability in cynomolgus monkey at 1 mg/kg, iv and 1.5 mg/kg, po; type: ADME, organism-based, Macaca fascicularis; conditions: in vivo
[9] = Tmax in cynomolgus monkey at 1 mg/kg, iv and 1.5 mg/kg, po; type: ADME, organism-based, Macaca fascicularis; conditions: in vivo
[10] = Half life in cynomolgus monkey at 1 mg/kg, iv and 1.5 mg/kg, po; type: ADME, organism-based, Macaca fascicularis; conditions: in vivo
[11] = AUC (0 to 24 hrs) in cynomolgus monkey at 1 mg/kg, iv and 1.5 mg/kg, po; type: ADME, organism-based, Macaca fascicularis; conditions: plasma
[12] = Cmax in cynomolgus monkey at 1 mg/kg, iv and 1.5 mg/kg, po; type: ADME, organism-based, Macaca fascicularis; conditions: in vivo

| SMILES | IC50 [1] [nM] | AUC(0-t) at 6 h [2] [ng·h/mL] | other results |
| --- | --- | --- | --- |
| C[C@H]1OC(=O)[C@@H]2C[C@@H]3COCC[C@H]3[C@H](/C=C/c3ccc(-c4cccc(F)c4F)cn3)[C@H]12 | 26 | 1190 |  |
| CCOC(=O)N1CCC[C@H]2[C@H](/C=C/c3ccc(-c4ccccc4C)cn3)[C@@H]3[C@@H](C)OC(=O)[C@@H]3C[C@@H]21 | 600 |  |  |
| C[C@H]1OC(=O)[C@@H]2C[C@@H]3CN(S(C)(=O)=O)CC[C@H]3[C@H](/C=C/c3ccc(-c4cccc(F)c4)cn3)[C@H]12 | 15 | 5350 | inhibition in vivo at 3 mg/kg (Cynomolgus monkey [3]): 50%; inhibition in vivo at 3 mg/kg (Cynomolgus monkey [4]): 54% |
| C[C@H]1OC(=O)[C@@H]2C[C@@H]3COCC[C@H]3[C@H](/C=C/c3ccc(-c4cccc(Cl)c4Cl)cn3)[C@H]12 | 21 |  |  |
| C[C@H]1OC(=O)[C@@H]2C[C@@H]3CN(C(=O)C4CC4)CC[C@H]3[C@H](/C=C/c3ccc(-c4cccc(F)c4)cn3)[C@H]12 | 15.5 | 4370 | inhibition in vivo at 3 mg/kg (Cynomolgus monkey [3]): 72%; inhibition in vivo at 3 mg/kg (Cynomolgus monkey [4]): 100% |
| CCOC(=O)N1CCC[C@H]2[C@H](/C=C/c3ccc(-c4cccc(C#N)c4)cn3)[C@@H]3[C@@H](C)OC(=O)[C@@H]3C[C@@H]21 | 295 |  |  |
| C[C@H]1OC(=O)[C@@H]2C[C@@H]3C[S+]([O-])CC[C@H]3[C@H](/C=C/c3ccc(-c4cccc(C(F)(F)F)c4)cn3)[C@H]12 (single isomer, unassigned; isomer 2) | 375 |  |  |
| C[C@H]1OC(=O)[C@@H]2C[C@@H]3COCC[C@H]3[C@H](/C=C/c3ccc(-c4cccc(Cl)c4)cn3)[C@H]12 | 19 |  |  |
| C[C@H]1OC(=O)[C@@H]2C[C@@H]3CN(C(=O)OCc4ccccc4)CC[C@H]3[C@H](/C=C/c3ccc(-c4cccc(C(F)(F)F)c4)cn3)[C@H]12 | 25 |  |  |
| CCOC(=O)N1CC[C@@H]2[C@H](C[C@H]3C(=O)O[C@H](C)[C@H]3[C@H]2/C=C/c2ccc(-c3ccccc3F)cn2)C1 | 8 | 3780 | inhibition in vivo at 3 mg/kg (Cynomolgus monkey [3]): 55%; inhibition in vivo at 3 mg/kg (Cynomolgus monkey [4]): 55% |
| CCOC(=O)N1CCC[C@H]2[C@H](/C=C/c3ccc(-c4ccccc4F)cn3)[C@@H]3[C@@H](C)OC(=O)[C@@H]3C[C@@H]21 | 153 |  |  |
| CCOC(=O)N1CCC[C@H]2[C@H](/C=C/c3ccc(-c4cccnc4)cn3)[C@@H]3[C@@H](C)OC(=O)[C@@H]3C[C@@H]21 |  |  | Activity [5]: inactive |
| C[C@H]1OC(=O)[C@@H]2C[C@@H]3CSCC[C@H]3[C@H](/C=C/c3ccc(-c4cccc(C(F)(F)F)c4)cn3)[C@H]12 | 22 |  |  |
| C[C@H]1OC(=O)[C@@H]2C[C@@H]3CS(=O)(=O)CC[C@H]3[C@H](/C=C/c3ccc(-c4cccc(C(F)(F)F)c4)cn3)[C@H]12 | 200 |  |  |
| C[C@H]1OC(=O)[C@@H]2C[C@@H]3COCC[C@H]3[C@H](/C=C/c3ccc(-c4ccccc4Cl)cn3)[C@H]12 | 13 |  |  |
| C[C@H]1OC(=O)[C@@H]2C[C@@H]3COCC[C@H]3[C@H](/C=C/c3ccc(-c4cccc(C(F)(F)F)c4)cn3)[C@H]12 | 17 | 545 |  |

| SMILES | IC50 [1] [nM] | AUC(0-t) at 6 h [2] [ng·h/mL] | other results |
| --- | --- | --- | --- |
| COCCOC(=O)N1CC[C@@H]2[C@H](C[C@H]3C(=O)O[C@H](C)[C@H]3[C@H]2/C=C/c2ccc(-c3cccc(F)c3)cn2)C1 | 16.5 | 88 |  |
| CCCS(=O)(=O)N1CC[C@@H]2[C@H](C[C@H]3C(=O)O[C@H](C)[C@H]3[C@H]2/C=C/c2ccc(-c3cccc(F)c3)cn2)C1 | 101 |  |  |
| CCNC(=O)N1CC[C@@H]2[C@H](C[C@H]3C(=O)O[C@H](C)[C@H]3[C@H]2/C=C/c2ccc(-c3cccc(F)c3)cn2)C1 | 18.5 | 2050 | inhibition in vivo at 3 mg/kg (Cynomolgus monkey [3]): 34%; inhibition in vivo at 3 mg/kg (Cynomolgus monkey [4]): 47% |
| C[C@H]1OC(=O)[C@@H]2C[C@@H]3CN(C(=O)C4CC4)CC[C@H]3[C@H](/C=C/c3ccc(-c4cccc(C(F)(F)F)c4)cn3)[C@H]12 | 37.5 |  |  |
| C[C@H]1OC(=O)[C@@H]2C[C@@H]3CN(C(=O)C4CC4)CC[C@H]3[C@H](/C=C/c3ccc(-c4ccccc4F)cn3)[C@H]12 | 8 | 6010 | inhibition in vivo at 3 mg/kg (Cynomolgus monkey [3]): 39%; inhibition in vivo at 3 mg/kg (Cynomolgus monkey [4]): 45% |
| CCOC(=O)N1CC[C@@H]2[C@H](C[C@H]3C(=O)O[C@H](C)[C@H]3[C@H]2/C=C/c2ccc(-c3cccc(C(F)(F)F)c3)cn2)C1 | 11 |  |  |
| CCOC(=O)N1CC[C@@H]2[C@H](C[C@H]3C(=O)O[C@H](C)[C@H]3[C@H]2/C=C/c2ccc(-c3ccccn3)cn2)C1 | 33.5 |  | inhibition in vivo at 3 mg/kg (Cynomolgus monkey [3]): 29%; inhibition in vivo at 3 mg/kg (Cynomolgus monkey [4]): 67% |
| C[C@H]1OC(=O)[C@@H]2C[C@@H]3CN(C)CC[C@H]3[C@H](/C=C/c3ccc(-c4cccc(C(F)(F)F)c4)cn3)[C@H]12 | 762 |  |  |
| C[C@H]1OC(=O)[C@@H]2C[C@@H]3CN(C(N)=O)CC[C@H]3[C@H](/C=C/c3ccc(-c4cccc(F)c4)cn3)[C@H]12 | 1100 |  |  |
| CCOC(=O)N1CCC[C@H]2[C@H](/C=C/c3ccc(-c4cccc(F)c4)cn3)[C@@H]3[C@@H](C)OC(=O)[C@@H]3C[C@@H]21 | 224 |  |  |
| C[C@H]1OC(=O)[C@@H]2C[C@@H]3COCC[C@H]3[C@H](/C=C/c3ccc(-c4cccc(F)c4)cn3)[C@H]12 | 26 | 850 | inhibition in vivo at 1 mg/kg (Cynomolgus monkey [6]): 80%; Activity (Cynomolgus monkey [7]): Active |
| C[C@H]1OC(=O)[C@@H]2C[C@@H]3CNCC[C@H]3[C@H](/C=C/c3ccc(-c4cccc(C(F)(F)F)c4)cn3)[C@H]12 | 600 |  |  |
| CC(=O)N1CC[C@@H]2[C@H](C[C@H]3C(=O)O[C@H](C)[C@H]3[C@H]2/C=C/c2ccc(-c3cccc(C(F)(F)F)c3)cn2)C1 | 550 |  |  |
| C[C@H]1OC(=O)[C@@H]2C[C@@H]3COCC[C@H]3[C@H](/C=C/c3ccc(-c4ccccc4F)cn3)[C@H]12 | 25 | 1050 | bioavailability [8]: 71%; inhibition in vivo at 1 mg/kg (Cynomolgus monkey [6]): 55%; Tmax [9]: 1.7 h; half-life [10]: 8.6 h; AUC(0-t) [11]: 3700 ng·h/mL; Cmax [12]: 610 ng/mL; Activity (Cynomolgus monkey [7]): Active |
| C[C@H]1OC(=O)[C@@H]2C[C@@H]3C[S+]([O-])CC[C@H]3[C@H](/C=C/c3ccc(-c4cccc(C(F)(F)F)c4)cn3)[C@H]12 (stereo in doubt) | 80 |  |  |
| CC(C)C(=O)N1CC[C@@H]2[C@H](C[C@H]3C(=O)O[C@H](C)[C@H]3[C@H]2/C=C/c2ccc(-c3cccc(C(F)(F)F)c3)cn2)C1 | 113 |  |  |
